Screening data: PubChem, The Scripps Research Institute Molecular Screening Center
NPY-Y2 antag – antagonists of human neuropeptide Y receptor Y2. P49146. NPY-Y2 expressing cells, antagonist mode. inhibition, % at 2.7 µM. actives 0.99% (n = 140,000); in the data active means inhibition above about 17%;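 further: 0% = vehicle with agonist challenge and 100% = reference antagonist with challenge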
Target sequence (P49146 whole entry, looked up): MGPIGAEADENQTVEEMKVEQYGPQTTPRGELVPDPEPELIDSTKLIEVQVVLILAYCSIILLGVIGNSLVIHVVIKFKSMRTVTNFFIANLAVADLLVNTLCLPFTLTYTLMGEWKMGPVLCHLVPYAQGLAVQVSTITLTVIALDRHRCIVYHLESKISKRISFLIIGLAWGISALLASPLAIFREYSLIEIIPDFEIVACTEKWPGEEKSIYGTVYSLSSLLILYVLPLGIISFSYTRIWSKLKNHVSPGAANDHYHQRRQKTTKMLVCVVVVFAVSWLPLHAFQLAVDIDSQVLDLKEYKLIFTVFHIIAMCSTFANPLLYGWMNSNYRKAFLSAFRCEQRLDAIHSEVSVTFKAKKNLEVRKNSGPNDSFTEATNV
NPY2 pot ag – potentiators or agonists of human neuropeptide Y receptor Y2; cells expressing NPY-Y2, potentiator/agonist read-out; AID 1359; actives 0.45% (n = 220,000); activation, % at 3.6 µM; in the data active means activation above about 27%;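 further: cells stimulated with NPY near EC25 plus isoproterenol at EC100; 0% = vehicle plus submaximal agonist and 100% = vehicle plus saturating agonist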
NPY Y1 blocker – blocks the human neuropeptide Y Y1 receptor. P25929. HEK293-CNG Y1 cells, membrane potential fluorescence; NPY at EC95, then isoproterenol. inhibition, % at 3.6 µM. actives 1% (n = 200,000). AID 1040;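 active means inhibition above the campaign mean inhibition of all tested compounds plus 3 SD, cut at about 20% in these data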;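 further: 0% = DMSO wells given NPY plus isoproterenol and 100% = isoproterenol alone without NPY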
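System: HEK293 cells with Y1 receptor plus CNG channel / Probe or stimulus: NPY 25 nM then isoproterenol 1 µM plus Ro 20-1724 25 µM / Compound: one concentration, 3.6 µM, in 0.4% DMSO / Schedule: compound incubation 1 h at room temperature, readout 45 min post-stimulation / Measured by: membrane potential fluorescence / Read-out: % inhibition of NPY effect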
NPY1 pot ag – human NPY-Y1 potentiation or agonism, primary screen; NPY-Y1 expressing cells, potentiator/agonist activation; activation, % at 3.6 µM; actives 0.37% (n = 220,000); AID 1304; in the data active means activation above about 33%, passing the limit was not always enough;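 further: cells stimulated with NPY at EC10 then isoproterenol at EC100; 0% = low agonist plus stimulus and 100% = saturating agonist plus stimulus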
An asterisk follows results filed as active; / = no result shown. A selection: hits, their analogues and other compounds. The true share with any hit is near 1.8%.

SMILES | NPY-Y2 antag | NPY2 pot ag | NPY Y1 blocker | NPY1 pot ag
Cc1nc2sc3c(c2c(=O)n1/N=C/c1ccco1)CCCC3 | 0 | 103* | -14 | 104*
CCCn1c(NC(=O)c2cccc(S(=O)(=O)N3CCCC3)c2)nc2ccccc21 | 13 | -29 | 0 | -22
CCOC(=O)c1cccnc1SCC(=O)N(CC)c1cccc(C)c1 | 5 | 4 | 10 | 19
O=C1CC(=C(c2ccccc2)c2ccccc2)C(=O)N1CCCCN1CCN(c2cccc(Cl)c2)CC1 | 8 | 1 | 16 | 11
Cc1ccc(S(=O)(=O)Nc2ccc(S(=O)(=O)NC(C)(C)C)cc2)cc1 | 2 | -2 | 3 | 7
COC(=O)C(C)Sc1nc2c(c(=O)[nH]c(=O)n2C)n1CCCc1ccccc1 (configuration not stated) | 46* | -12 | 46* | -47
COc1ccccc1-n1c(=O)c(C#N)c(-c2ccc([N+](=O)[O-])cc2)c2cc(C(=O)c3ccccc3O)cnc21 | / | 49* | / | 73*
Cc1ccc(-c2nc(=S)c3c(n2CC2CCCO2)CC(C)(C)OC3)cc1 (configuration not stated) | 5 | -1 | 3 | 8
O=C(C1=C[C@@H](c2ccc(C(F)(F)F)cc2)C[C@@H](OCCCCO)O1)N1CCN(Cc2ccc3c(c2)OCO3)CC1 | / | 0 | 0 | 3
CC1CC(=O)NN=C1c1cccs1 (configuration not stated) | / | -50 | / | -44
CCC(C)(C)n1nnnc1C(c1cc(OC)ccc1OC)N1CCN(Cc2ccccc2)CC1 (configuration not stated) | / | -12 | 20* | -1
Nc1nonc1C(=O)NCCNCc1cc(Br)ccc1OCc1ccc(F)cc1 | 15 | -7 | 14 | -39
COc1ccc2[nH]cc(C(=O)CNc3nc(C)cs3)c2c1 | -10 | 39* | -18 | 48*
CCOC(=O)c1sc(NC(=O)CN2C(=O)NC3(CCCCCCC3)C2=O)c(C(=O)OCC)c1C | / | 102* | / | 68*
CCOC(=O)N1CCN(CC(O)COc2ccc(C)cc2C(C)(C)C)CC1 (configuration not stated) | 1 | 61* | -11 | 77*
OCC[C@@H]1C[C@@H](O)[C@H](O)[C@]2(CCCCO2)O1 | 1 | -3 | 6 | -12
CCc1nc2ccc(F)cc2c(C(=O)NC2CCCCC2C)c1C (configuration not stated) | 29* | -53 | 35* | -82
CC(=O)Nc1ccc(S(=O)(=O)N2CCN(c3nc(NC4CCCC4)c4ccccc4n3)CC2)cc1 | 9 | 32* | 13 | -1
COC(=O)c1c(N2C(=O)CC(Sc3ccccc3C(=O)O)C2=O)sc2c1CCCC2 (configuration not stated) | / | -5 | 4 | -18
COc1ccccc1N(C(=O)c1snc(C(N)=O)c1N)C(C(=O)NC1CCCC1)c1ccco1 (configuration not stated) | 20* | -16 | 27* | -24
Cc1ccc(S(=O)(=O)N(C)CCCC(=O)Nc2ccc(C)cc2C)cc1 | 3 | -1 | 2 | -16
CC(C)(C)N(NC(=O)c1ccccc1)C(=O)c1cccc(C(=O)N(NC(=O)c2ccccc2)C(C)(C)C)c1 | 20* | -16 | 41* | -24
COc1ccc(CN(C(=O)c2nsc(Cl)c2Cl)C(C(=O)NC2CCCC2)c2ccc(OC)cc2)cc1 (configuration not stated) | 23* | -17 | 33* | -36
COc1ccc(CNC(=O)c2nnn(-c3cccc(C(F)(F)F)c3)c2N)cc1 | / | 3 | -2 | 6
CCOc1ccc2nc(NS(=O)(=O)Cc3ccccc3)sc2c1 | 20* | -36 | 23* | -35
SMILES | NPY-Y2 antag | NPY2 pot ag | NPY Y1 blocker | NPY1 pot ag
Cc1cccc(C)c1NC(=O)C1(N(Cc2ccco2)C(=O)c2ccccn2)CCCC1 | 5 | -3 | 10 | -18
Brc1ccc(-c2csc(-c3c[nH]c4ccccc34)n2)cc1 | -3 | 11 | -5 | 5
Cc1ccc(NC(=O)COC(=O)CN2C(=O)COc3ccccc32)cc1 | -1 | 6 | -4 | -27
CCn1c(NCc2cccc(OC)c2OC)nc2ccccc21 | 1 | 2 | 11 | 10
CCCCN1C2=NCCCN2c2ccccc21 | 1 | 9 | 4 | 17
CCC(C)NS(=O)(=O)c1ccc(S(=O)(=O)N(CCc2ccc(OC)c(OC)c2)Cc2cccs2)cc1 (configuration not stated) | 31* | -25 | 35* | -90
Cn1cnnc1SCC(=O)Nc1ccc(Cl)cn1 | / | 71* | -12 | 74*
CN(C)c1ccc(NC(=O)CSc2nc3ccccc3c(=O)n2C2CCCCC2)cc1 | -5 | -5 | -10 | 16
Cc1cc(N/N=C/c2ccccc2Cl)nc(NCc2ccccc2)n1 | 19* | -14 | 25* | -72
Cc1ccc(N(CC(=O)N/N=C/c2cc(C)n(-c3ccccc3C)c2C)S(C)(=O)=O)cc1 | 2 | -3 | 4 | -24
CCOC(=O)c1nnn(-c2nonc2N)c1COc1cc(C)c(Cl)c(C)c1 | 17 | -19 | 22* | -35
COc1ccccc1C(=O)Nc1ccc(C2=NNC(=O)CC2C)cc1 (configuration not stated) | 72* | -17 | 96* | -77
CCOC(=O)c1c(C)oc2ccc(O)c(CN3CCCCC3)c12 | 22* | -10 | 27* | -32
O=C(NCc1cccs1)C1CCCN1C(=O)Nc1ccc(Cl)cc1 (configuration not stated) | / | -12 | 5 | -9
CC(C)NCC(O)COc1cccc2[nH]ccc12 (configuration not stated) | / | 106* | -15 | 113*
CCCNC(=O)C1CCN(S(=O)(=O)c2cccs2)CC1 | / | 10 | 0 | 21
Cc1noc(C)c1C(=O)OCC(=O)Nc1cc(Cl)ccc1Oc1ccccc1 | 22* | -16 | 23* | -20
CCOC(=O)c1c(NC(=O)C2COc3ccccc3O2)sc2c1CC(C)(C)NC2(C)C (configuration not stated) | 21* | -41 | 45* | -127
Cc1ccc(C(C(=O)NC2CCCC2)N(Cc2ccc3c(c2)OCO3)C(=O)Cc2cccs2)cc1 (configuration not stated) | 22* | 9 | 15 | -19
COc1ccc(C2(C)NC(=O)N(CC(=O)Nc3ccc(-c4nc5ccc(C)cc5s4)cc3)C2=O)cc1 (configuration not stated) | / | 56* | -12 | 39*
COC(=O)Cn1c(=N)n(CCN2CCCCC2)c2ccccc21 | 4 | 10 | 0 | -20
COc1ccc(C(=O)c2coc3ccc(O)c(CN4CCCCC4)c23)cc1 | 25* | -34 | 20* | -87
Cc1cc(C)nc(NCC(O)COc2ccccc2C)n1 (configuration not stated) | 0 | 5 | -7 | 7
CCCCCCCCCCn1c2c(c(=N)c3c1CCC3)CCC2 | 51* | -77 | 92* | -88
COc1cc(NC(=O)c2cccs2)c(OC)cc1NC(=O)CCn1nnc2ccccc21 | -2 | 7 | 2 | -17
Cc1ccc2c(c1)N(CC(=O)OC(CC(C)C)C(=O)NC1CCCC1)C(=O)CO2 (configuration not stated) | 21* | -14 | 33* | -24
O=C(c1cccs1)N(Cc1ccco1)c1nc(-c2ccc(F)cc2)cs1 | 18* | 8 | 14 | 1
CCN(CC)c1ccc(C2=NNC(=O)CC2C)cc1[N+](=O)[O-] (configuration not stated) | 71* | -45 | 64* | -85
